What all share (assay type): ADME, organism-based
Set-up in all cases: dose 50 mg/kg, route intravenous

A short description of data set [1]: Clearance in infant during extracorporeal membrane oxygenation at 50 mg/kg, iv dosed 2 to 3 times per day as bolus dose. Conditions: human, in vivo. In short, it runs like this:
(§1)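 Infants on ECMO (n=37; PNA 0.67–199 days; 2.0–6.2 kg). Cefotaxime given as an IV bolus (≤3 min) into the extracorporeal line after the oxygenator. Dosing: 50 mg/kg b.i.d. for PNA <1 week, 50 mg/kg t.i.d. for 1–4 weeks, 37.5 mg/kg q.i.d. for >4 weeks. Routine venous circuit samples (EDTA), including post-decannulation up to 24 h. Cefotaxime and desacetyl metabolite measured by LC-MS (LOQ 0.2 mg/liter). One-compartment NONMEM population model.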

Data set [2] is described as follows: Clearance in infant weighing 2 to 6.2 kg weight after extracorporeal membrane oxygenation at 50 mg/kg, iv dosed 2 to 3 times per day as bolus dose measured after 72 hrs. Conditions: human, in vivo. The method, boiled down:
as §1

The subject of data set [3] is Homo sapiens. Put plainly: Volume of distribution in infant during extracorporeal membrane oxygenation assessed as desacetylcefotaxime at 50 mg/kg, iv dosed 2 to 3 times per day as bolus dose. Conditions: in vivo. In short, it runs like this: as §1
Data set [4] concerns Homo sapiens. Put plainly: Clearance in infant weighing 2 to 6.2 kg weight assessed as desacetylcefotaxime at 50 mg/kg, iv dosed 2 to 3 times per day as bolus dose. Conditions: in vivo. The method, boiled down: as §1
The nature of data set [5]: Clearance in infant weighing 2 to 6.2 kg weight at 50 mg/kg, iv dosed 2 to 3 times per day as bolus dose. Conditions: human, in vivo. In short, it runs like this:
as §1

The subject of data set [6] is Homo sapiens. Description: Clearance in infant during extracorporeal membrane oxygenation assessed as desacetylcefotaxime at 50 mg/kg, iv dosed 2 to 3 times per day as bolus dose. Conditions: in vivo. In short, it runs like this:
as §1

Data set [7] is described as follows: Volume of distribution in infant during extracorporeal membrane oxygenation at 50 mg/kg, iv dosed 2 to 3 times per day as bolus dose. Conditions: human, in vivo. In short, it runs like this:
as §1

The nature of data set [8]: Clearance in infant weighing 2 to 6.2 kg weight after extracorporeal membrane oxygenation at 50 mg/kg, iv dosed 2 to 3 times per day as bolus dose. Conditions: human, in vivo. In short, it runs like this:
as §1

A short description of data set [9]: Elimination half life in infant weighing 2 to 6.2 kg weight during extracorporeal membrane oxygenation at 50 mg/kg, iv dosed 2 to 3 times in a day bolus dose. Conditions: human, in vivo, read-out: beta t1/2 (converted). In short, it runs like this:
as §1

The subject of data set [10] is Homo sapiens. Put plainly: Elimination half life in infant weighing 2 to 6.2 kg weight during extracorporeal membrane oxygenation assessed as desacetylcefotaxime at 50 mg/kg, iv dosed 2 to 3 times per day as bolus dose. Conditions: in vivo. In short, it runs like this: as §1
The test system of data set [11] is Homo sapiens. Put plainly: Clearance in infant weighing 2 to 6.2 kg weight after extracorporeal membrane oxygenation assessed as desacetylcefotaxime at 50 mg/kg, iv dosed 2 to 3 times per day as bolus dose. Conditions: in vivo. In short, it runs like this:
as §1

The nature of data set [12]: Clearance in infant weighing 2 to 6.2 kg weight during extracorporeal membrane oxygenation at 50 mg/kg, iv dosed 2 to 3 times per day as bolus dose. Conditions: human, in vivo. The method, boiled down: as §1
In data set [13] the test system is Homo sapiens. Put plainly: Clearance in infant weighing 2 to 6.2 kg weight after extracorporeal membrane oxygenation assessed as desacetylcefotaxime at 50 mg/kg, iv dosed 2 to 3 times per day as bolus dose measured after 72 hrs. Conditions: in vivo. The method, boiled down:
as §1

The structures appear in SMILES notation.

For `CO/N=C(\C(=O)N[C@@H]1C(=O)N2C(C(=O)O)=C(COC(C)=O)CS[C@H]12)c1csc(N)n1` [CEFOTAXIME], the clearance – broadly, the volume of plasma or blood freed of the substance per unit of time – in data set [1] was 6 mL/min; in [2], 6.67 mL/min; in data set [5], 5 mL/min; in data set [8], 3.67 mL/min; in data set [12], 4.33 mL/min. Further, the Vd – broadly, a proportionality between amount in the body and measured concentration, not a real space – is 11 L in data set [3] and 1.82 L in data set [7]. Moreover, the CL turned out to be 1.37 L/h in data set [4], 1.46 L/h in data set [6], 0.18 L/h in [11] and 1.38 L/h in [13]. Besides, the half-life in data set [9] is 1.6 h. Moreover, the “beta t1/2” value in data set [10] amounted to 0.8 h.
